SMILES strings stand for the structures.

Data set [1] deals with Tyrosine-protein kinase Srms (Homo sapiens) (UniProt Q9H3Y6). In words: Binding affinity to wild-type human partial length SRMS (L208 to P488 residues) expressed in mammalian expression system assessed as residual binding level at 1 uM by Kinomescan method relative to control.
The target in data set [2] is NT-3 growth factor receptor (Homo sapiens) (UniProt Q16288). In words: Binding affinity to wild-type human partial length TRKC (Q531 to G825 residues) expressed in mammalian expression system assessed as residual binding level at 1 uM by Kinomescan method relative to control.
NT-3 growth factor receptor (Homo sapiens), sequence (Q16288 32-839 limits assumed): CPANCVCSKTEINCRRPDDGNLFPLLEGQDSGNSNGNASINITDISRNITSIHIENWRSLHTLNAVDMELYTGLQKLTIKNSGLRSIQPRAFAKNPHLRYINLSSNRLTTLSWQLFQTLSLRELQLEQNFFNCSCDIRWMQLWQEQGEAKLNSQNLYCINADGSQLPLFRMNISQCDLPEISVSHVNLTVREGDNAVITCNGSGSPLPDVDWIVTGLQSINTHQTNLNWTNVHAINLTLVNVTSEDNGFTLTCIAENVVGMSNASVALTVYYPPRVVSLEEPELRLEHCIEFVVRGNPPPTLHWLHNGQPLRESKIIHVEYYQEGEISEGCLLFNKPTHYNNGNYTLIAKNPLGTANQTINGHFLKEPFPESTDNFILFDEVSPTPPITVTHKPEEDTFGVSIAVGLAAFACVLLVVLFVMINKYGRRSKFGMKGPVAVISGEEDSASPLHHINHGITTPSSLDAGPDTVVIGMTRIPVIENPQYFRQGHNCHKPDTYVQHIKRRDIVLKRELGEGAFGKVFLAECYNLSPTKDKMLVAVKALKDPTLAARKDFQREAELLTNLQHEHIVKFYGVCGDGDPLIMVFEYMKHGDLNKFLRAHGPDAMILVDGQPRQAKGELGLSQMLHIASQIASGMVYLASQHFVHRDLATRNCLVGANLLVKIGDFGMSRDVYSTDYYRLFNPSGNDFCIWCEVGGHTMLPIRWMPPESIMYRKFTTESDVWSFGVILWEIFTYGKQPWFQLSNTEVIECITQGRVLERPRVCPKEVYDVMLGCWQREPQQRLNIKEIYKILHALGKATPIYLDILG
For data set [3], the target named is Phosphorylase b kinase gamma catalytic chain, skeletal muscle/heart isoform (Homo sapiens) (UniProt Q16816). Put plainly: Binding affinity to wild-type human full length PHKG1 (M1 to Y387 residues) expressed in bacterial expression system assessed as residual binding level at 1 uM by Kinomescan method relative to control. The method in brief:
(§1)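 Single-point kinome-wide KINOMEscan binding panel, test compound at 1 μM, run by the provider's standard protocol.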

The next data set has as its target CYP3A4 (Homo sapiens, UniProt P08684). Put plainly: Residual activity of CYP3A4 in human liver microsomes at 10 uM using midazolam 1-hydroxylase as substrate preincubated for 5 mins followed by NADPH addition measured after 15 mins by LC/MS/MS analysis relative to control. The note with it: probe midazolam (1-hydroxylation). For orientation: Liver microsomes are vesicles of endoplasmic reticulum, rich in cytochrome P450 enzymes.

Data set [4] has as its target Macrophage colony-stimulating factor 1 receptor (Homo sapiens) (UniProt P07333). Put plainly: Binding affinity to wild-type human partial length autoinhibited CSF1R (Y538 to S939 residues) expressed in mammalian expression system assessed as residual binding level at 1 uM by Kinomescan method relative to control.
Data set [5] concerns the target Receptor-interacting serine/threonine-protein kinase 2 (Homo sapiens) (UniProt O43353). Put plainly: Binding affinity to wild-type human partial length RIPK2 (M1 to K310 residues) expressed in bacterial expression system assessed as residual binding level at 1 uM by Kinomescan method relative to control.
The target of data set [6] is SRSF protein kinase 2 (Homo sapiens) (UniProt P78362). Put plainly: Binding affinity to wild-type human full length SRPK2 (M1 to S686 residues) expressed in bacterial expression system assessed as residual binding level at 1 uM by Kinomescan method relative to control. The method in brief:
as §1

Data set [7] deals with Serine/threonine-protein kinase 4 (Homo sapiens) (UniProt Q13043). In words: Binding affinity to wild-type human full length MST1 (M1 to F487 residues) expressed in bacterial expression system assessed as residual binding level at 1 uM by Kinomescan method relative to control. The method in brief: as §1
Serine/threonine-protein kinase 4 (Homo sapiens), sequence (Q13043 whole entry, the tested form may be a part): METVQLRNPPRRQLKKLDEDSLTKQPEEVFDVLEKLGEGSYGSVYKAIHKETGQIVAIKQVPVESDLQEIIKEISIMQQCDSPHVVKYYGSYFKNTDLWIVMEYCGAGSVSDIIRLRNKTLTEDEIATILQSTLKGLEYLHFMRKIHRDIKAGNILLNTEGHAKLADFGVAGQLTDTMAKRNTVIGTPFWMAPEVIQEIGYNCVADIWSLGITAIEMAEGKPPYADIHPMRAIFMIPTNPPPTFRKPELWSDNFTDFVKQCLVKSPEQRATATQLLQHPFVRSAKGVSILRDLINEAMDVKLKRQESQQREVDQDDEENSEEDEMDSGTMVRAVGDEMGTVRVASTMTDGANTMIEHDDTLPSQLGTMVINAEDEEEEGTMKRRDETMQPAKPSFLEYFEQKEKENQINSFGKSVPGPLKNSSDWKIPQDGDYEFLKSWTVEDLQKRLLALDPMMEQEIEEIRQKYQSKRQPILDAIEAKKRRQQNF
Data set [8] addresses Tyrosine-protein kinase Mer (Homo sapiens) (UniProt Q12866). In words: Binding affinity to wild-type human partial length MERTK (R557 to L884 residues) expressed in bacterial expression system assessed as residual binding level at 1 uM by Kinomescan method relative to control.
Data set [9] has as its target Eukaryotic translation initiation factor 2-alpha kinase 1 (Homo sapiens) (UniProt Q9BQI3). In words: Binding affinity to wild-type human partial length EIF2AK1 (Q147 to E603 residues) expressed in mammalian expression system assessed as residual binding level at 1 uM by Kinomescan method relative to control.
A short description of data set [10]: Oral bioavailability in mouse at 10 mg/kg. Type of data set: ADME, organism-based. The conditions noted are these: in vivo.
Data set [11] has as its target Cyclin-dependent kinase 16 (Homo sapiens) (UniProt Q00536). Put plainly: Binding affinity to wild-type human partial length PCTK1 (G160 to A474 residues) expressed in mammalian expression system assessed as residual binding level at 1 uM by Kinomescan method relative to control.
The subject of data set [12] is Proto-oncogene tyrosine-protein kinase receptor Ret (Homo sapiens), P07949 [M918T]. In words: Binding affinity to human partial length RET M918T mutant (E713 to D1014 residues) expressed in bacterial expression system assessed as residual binding level at 1 uM by Kinomescan method relative to control. The method in brief:
(§2)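 Kinome-wide selectivity panel run by the KINOMEscan method, with the test compound at a single concentration of 1 μM. Wild-type and mutant kinases were profiled in the same screen.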

The target in data set [13] is Tyrosine-protein kinase ABL1 (Homo sapiens) (UniProt P00519). Put plainly: Binding affinity to wild-type human phosphorylated ABL1 (S229 to K512 residues) expressed in mammalian expression system assessed as residual binding level at 1 uM by Kinomescan method relative to control.
In data set [14] the target is Tyrosine-protein kinase ABL2 (Homo sapiens) (UniProt P42684). In words: Binding affinity to wild-type human ABL2 (A248 to G542 residues) expressed in bacterial expression system assessed as residual binding level at 1 uM by Kinomescan method relative to control. The method in brief:
as §2

For data set [15], the target named is Beta-adrenergic receptor kinase 1 (Homo sapiens) (UniProt P25098). Put plainly: Binding affinity to wild-type human full length GRK2 (M1 to L689 residues) expressed in mammalian expression system assessed as residual binding level at 1 uM by Kinomescan method relative to control. The method in brief:
as §1

Data set [16] deals with Hepatocyte growth factor receptor (Homo sapiens), P08581 [Y1235D]. Put plainly: Binding affinity to human partial length MET Y1235D mutant (D1010 to S1367 residues) expressed in bacterial expression system assessed as residual binding level at 1 uM by Kinomescan method relative to control. The method in brief:
as §2

Data set [17] has as its target Serine/threonine-protein kinase Sgk2 (Homo sapiens) (UniProt Q9HBY8). Put plainly: Binding affinity to wild-type human partial length SGK2 (L54 to C427 residues) expressed in mammalian expression system assessed as residual binding level at 1 uM by Kinomescan method relative to control.
In data set [18] the target is Serine/threonine-protein kinase PAK 4 (Homo sapiens) (UniProt O96013). In words: Binding affinity to wild-type human partial length PAK4 (Q144 to R438 residues) expressed in bacterial expression system assessed as residual binding level at 1 uM by Kinomescan method relative to control.
Data set [19] concerns the target Tyrosine-protein kinase JAK1 (Homo sapiens) (UniProt P23458). In words: Binding affinity to wild-type human partial length JAK1 JH2 pseudokinase domain (R537 to D855 residues) expressed in mammalian expression system assessed as residual binding level at 1 uM by Kinomescan method relative to control.
In data set [20] the target is Tyrosine-protein kinase Yes (Homo sapiens) (UniProt P07947). Put plainly: Binding affinity to wild-type human partial length YES (T257 to L543 residues) expressed in bacterial expression system assessed as residual binding level at 1 uM by Kinomescan method relative to control.
In data set [21] the target is Leucine-rich repeat serine/threonine-protein kinase 2 (Homo sapiens) (UniProt Q5S007). Put plainly: Binding affinity to wild-type human partial length LRRK2 (H970 to E2527 residues) expressed in mammalian expression system assessed as residual binding level at 1 uM by Kinomescan method relative to control.
Data set [22] has as its target Cyclin-dependent kinase 18 (Homo sapiens) (UniProt Q07002). In words: Binding affinity to wild-type human full length PCTK3 (M3 to F474 residues) expressed in bacterial expression system assessed as residual binding level at 1 uM by Kinomescan method relative to control. The method in brief: as §1
A further data set addresses CYP2D6 (Homo sapiens, UniProt P10635). Put plainly: Residual activity of CYP2D6 in human liver microsomes at 10 uM using dextromethorphan O-demethylase as substrate preincubated for 5 mins followed by NADPH addition measured after 15 mins by LC/MS/MS analysis relative to control. The conditions noted are these: probe dextromethorphan (O-demethylation).

CYP3A4, sequence (P08684 whole entry): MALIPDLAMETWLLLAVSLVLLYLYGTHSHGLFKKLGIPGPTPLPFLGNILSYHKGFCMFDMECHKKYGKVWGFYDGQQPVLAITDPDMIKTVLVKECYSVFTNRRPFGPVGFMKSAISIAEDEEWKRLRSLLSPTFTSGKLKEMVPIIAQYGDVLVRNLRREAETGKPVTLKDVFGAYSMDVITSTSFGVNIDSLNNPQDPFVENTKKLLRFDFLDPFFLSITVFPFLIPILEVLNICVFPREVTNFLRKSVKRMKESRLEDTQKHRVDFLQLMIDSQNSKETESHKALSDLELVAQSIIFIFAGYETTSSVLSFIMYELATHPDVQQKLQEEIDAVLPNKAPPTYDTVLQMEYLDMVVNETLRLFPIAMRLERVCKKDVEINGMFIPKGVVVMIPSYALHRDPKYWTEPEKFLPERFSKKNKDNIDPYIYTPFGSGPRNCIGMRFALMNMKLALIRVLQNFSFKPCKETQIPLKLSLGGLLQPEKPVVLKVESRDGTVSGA
Tyrosine-protein kinase ABL2 (Homo sapiens), sequence (P42684 whole entry, the tested form may be a part): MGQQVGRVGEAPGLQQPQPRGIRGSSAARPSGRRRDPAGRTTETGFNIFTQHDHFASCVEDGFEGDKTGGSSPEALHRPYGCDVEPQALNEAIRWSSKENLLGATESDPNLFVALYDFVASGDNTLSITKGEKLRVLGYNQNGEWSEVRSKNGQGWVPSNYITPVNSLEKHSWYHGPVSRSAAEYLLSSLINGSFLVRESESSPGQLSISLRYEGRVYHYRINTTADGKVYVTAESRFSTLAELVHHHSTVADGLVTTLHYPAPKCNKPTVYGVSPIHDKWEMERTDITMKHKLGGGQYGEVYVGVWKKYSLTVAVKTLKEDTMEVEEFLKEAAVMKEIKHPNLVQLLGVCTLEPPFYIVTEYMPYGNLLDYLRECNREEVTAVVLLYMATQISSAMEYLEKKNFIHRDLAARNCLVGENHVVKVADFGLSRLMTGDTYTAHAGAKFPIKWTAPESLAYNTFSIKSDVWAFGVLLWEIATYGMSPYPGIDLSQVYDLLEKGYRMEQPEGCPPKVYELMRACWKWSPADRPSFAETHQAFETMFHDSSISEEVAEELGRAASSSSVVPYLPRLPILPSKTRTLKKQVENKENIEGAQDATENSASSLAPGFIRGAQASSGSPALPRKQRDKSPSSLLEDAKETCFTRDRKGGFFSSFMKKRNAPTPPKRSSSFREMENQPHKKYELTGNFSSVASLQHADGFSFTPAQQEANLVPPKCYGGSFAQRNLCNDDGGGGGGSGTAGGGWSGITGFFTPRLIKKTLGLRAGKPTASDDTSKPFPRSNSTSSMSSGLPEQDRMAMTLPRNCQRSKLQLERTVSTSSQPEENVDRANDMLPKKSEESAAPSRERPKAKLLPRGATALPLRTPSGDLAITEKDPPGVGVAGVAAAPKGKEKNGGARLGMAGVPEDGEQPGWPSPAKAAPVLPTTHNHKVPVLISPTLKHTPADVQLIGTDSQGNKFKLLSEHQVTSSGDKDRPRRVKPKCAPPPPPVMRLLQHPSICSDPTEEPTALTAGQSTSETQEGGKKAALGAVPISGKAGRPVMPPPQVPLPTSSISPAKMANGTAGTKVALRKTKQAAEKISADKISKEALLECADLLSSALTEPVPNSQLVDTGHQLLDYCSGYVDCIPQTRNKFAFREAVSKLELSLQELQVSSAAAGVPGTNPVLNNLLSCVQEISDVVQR
Eukaryotic translation initiation factor 2-alpha kinase 1 (Homo sapiens), sequence (Q9BQI3 whole entry, the tested form may be a part): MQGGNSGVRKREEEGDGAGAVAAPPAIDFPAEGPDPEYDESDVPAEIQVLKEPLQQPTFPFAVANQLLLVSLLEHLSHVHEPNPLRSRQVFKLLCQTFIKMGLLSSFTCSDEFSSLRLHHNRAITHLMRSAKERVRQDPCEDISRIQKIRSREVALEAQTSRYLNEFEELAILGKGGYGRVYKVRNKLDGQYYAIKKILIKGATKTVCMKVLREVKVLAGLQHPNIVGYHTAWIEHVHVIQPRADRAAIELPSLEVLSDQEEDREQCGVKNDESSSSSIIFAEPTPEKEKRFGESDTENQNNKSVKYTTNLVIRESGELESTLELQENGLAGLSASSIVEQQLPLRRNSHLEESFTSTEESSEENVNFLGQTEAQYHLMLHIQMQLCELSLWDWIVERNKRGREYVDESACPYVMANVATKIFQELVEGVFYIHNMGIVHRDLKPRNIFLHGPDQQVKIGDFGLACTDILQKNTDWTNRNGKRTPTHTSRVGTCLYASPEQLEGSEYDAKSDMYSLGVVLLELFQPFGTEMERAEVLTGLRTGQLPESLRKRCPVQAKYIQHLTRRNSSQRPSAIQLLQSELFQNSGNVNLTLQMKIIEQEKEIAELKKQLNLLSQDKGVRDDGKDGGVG
Beta-adrenergic receptor kinase 1 (Homo sapiens), sequence (P25098 whole entry, the tested form may be a part): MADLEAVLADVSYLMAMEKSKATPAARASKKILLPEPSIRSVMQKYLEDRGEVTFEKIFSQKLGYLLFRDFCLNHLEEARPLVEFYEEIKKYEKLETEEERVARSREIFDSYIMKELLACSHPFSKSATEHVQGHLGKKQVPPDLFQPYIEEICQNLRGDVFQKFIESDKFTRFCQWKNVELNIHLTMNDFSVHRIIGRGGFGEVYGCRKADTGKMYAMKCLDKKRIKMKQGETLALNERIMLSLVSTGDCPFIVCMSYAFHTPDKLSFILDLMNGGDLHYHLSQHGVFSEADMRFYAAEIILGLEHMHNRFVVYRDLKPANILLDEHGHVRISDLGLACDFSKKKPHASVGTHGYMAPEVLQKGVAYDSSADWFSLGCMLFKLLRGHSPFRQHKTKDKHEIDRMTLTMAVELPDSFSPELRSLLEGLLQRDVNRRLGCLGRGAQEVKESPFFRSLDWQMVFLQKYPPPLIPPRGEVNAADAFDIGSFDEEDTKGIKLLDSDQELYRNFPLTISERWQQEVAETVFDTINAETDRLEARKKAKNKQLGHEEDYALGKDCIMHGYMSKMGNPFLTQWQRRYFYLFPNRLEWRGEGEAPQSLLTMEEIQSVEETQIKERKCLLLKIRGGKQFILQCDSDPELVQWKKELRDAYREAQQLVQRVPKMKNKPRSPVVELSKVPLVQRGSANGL
Serine/threonine-protein kinase Sgk2 (Homo sapiens), sequence (Q9HBY8 whole entry, the tested form may be a part): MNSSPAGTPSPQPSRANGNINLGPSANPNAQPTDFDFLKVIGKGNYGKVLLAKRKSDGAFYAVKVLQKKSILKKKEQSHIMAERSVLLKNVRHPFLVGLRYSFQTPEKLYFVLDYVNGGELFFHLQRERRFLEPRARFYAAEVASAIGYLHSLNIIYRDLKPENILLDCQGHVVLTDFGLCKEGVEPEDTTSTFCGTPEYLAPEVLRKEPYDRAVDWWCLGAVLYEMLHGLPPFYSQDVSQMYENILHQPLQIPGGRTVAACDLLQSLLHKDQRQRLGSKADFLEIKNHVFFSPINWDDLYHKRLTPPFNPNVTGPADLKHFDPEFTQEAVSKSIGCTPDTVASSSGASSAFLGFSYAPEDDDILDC

As for `C=CC(=O)Nc1cc(Nc2ncc(Cl)c(Nc3ccccc3S(=O)(=O)C(C)C)n2)c(OC)cc1N(C)CCN(C)C`, the Activity was found to be 6.5% in data set [1]; 85% in data set [2]; 24% in [3]; 92% in [4]; 81% in [5]; 99% in data set [6]. In addition, the Activity in data set [7] was determined as 86%; in data set [8], 2.7%; in data set [9] it was 72%; in data set [11], 91%; in data set [12], 9.7%; in data set [13], 7.5%. Further, the Activity worked out at 50% in [14]; 100% in [15]; 62% in data set [16]; 95% in data set [17]; 78% in [18]; 63% in data set [19]. The Activity in [20] turned out to be 17%; in data set [21], 1.7%; in [22] it was 77%. Further, the Activity at […], 10 µM at CYP3A4 stood at 44%; on CYP2D6, 90%. The bioavailability in data set [10] came out at 24%.

Usually bioavailability stands for the share of a dose that reaches the circulation, judged against a reference dose that is usually intravenous.
